Laboratory results from ChEMBL document CHEMBL3872233, “Topical Treatment of Leishmania tropica Infection Using (-)-α-Bisabolol Ointment in a Hamster Model: Effectiveness and Safety Assessment” (J Nat Prod, 2016).
Activity calls are given as the source filed them. The calls are words filed in the database; no cut-off is given here.

Assays:
[1] = tested on: Leishmania tropica; assay: (§1) Antileishmanial activity against Leishmania tropica MHOM/MA/1988/LEM1314 promastigotes infected in Syrian hamster assessed as reduction in lesion thickness at 1 % administered once daily tropically on footpad for 3 weeks starting at week 7 post infection measured 1 week post last dose relative to control; type: functional; design: scale not given: the % may be the effect or the level left
Method in brief: (§2)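 L. tropica stationary-phase promastigotes (3 × 10^7 in 50 μL PBS) injected into the left hind footpad. Treatment began at week 7 (+75% footpad thickness) and ran daily for 21 days, n = 10/group. Routes were 50 mg ointment on the lesion (cetyl alcohol/lanolin/petrolatum base), gavage in olive oil, or intralesional meglumine antimoniate 2 mg SbV/kg. Lesion thickness was measured weekly against base-only ointment; sacrifice was 1 week after the last dose.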

[2] = tested on: Leishmania tropica; assay: as §1, with “at 2.5” for “at 1”; type: functional; design: scale not given: the % may be the effect or the level left; method in brief: as §2
[3] = tested on: Syrian golden hamster; assay: Toxicity in Syrian hamster assessed as diarrhea at 500 mg/kg, po or 5 % administered tropically on footpad for 28 days; type: organism-based, Mesocricetus auratus; settings: in vivo, 672 h
[4] = tested on: Syrian golden hamster; assay: Toxicity in Syrian hamster assessed as footpad edema at 500 mg/kg, po or 5 % administered tropically on footpad for 28 days; type: organism-based, Mesocricetus auratus; settings: in vivo, 672 h
[5] = tested on: Syrian golden hamster; assay: Toxicity in Syrian hamster infected with Leishmania tropica MHOM/MA/1988/LEM1314 promastigotes assessed as mean serum ALT levels at 1 % administered tropically on footpad for 3 weeks starting at week 7 post infection measured 1 week post last dose (reference value: 81.6 +/- 4.9 U/L); type: organism-based, Mesocricetus auratus; settings: in vivo, topical_or_ocular, 168 h
[6] = tested on: Syrian golden hamster; assay: Toxicity in Syrian hamster infected with Leishmania tropica MHOM/MA/1988/LEM1314 promastigotes assessed as mean serum creatinine levels at 2.5 % administered tropically on footpad for 3 weeks starting at week 7 post infection measured 1 week post last dose (reference value: 0.19 mg/dl); type: organism-based, Mesocricetus auratus; settings: in vivo, topical_or_ocular, 168 h
[7] = tested on: Syrian golden hamster; assay: Toxicity in Syrian hamster infected with Leishmania tropica MHOM/MA/1988/LEM1314 promastigotes assessed as mean serum creatinine levels at 5 % administered tropically on footpad for 3 weeks starting at week 7 post infection measured 1 week post last dose (reference value: 0.19 mg/dl); type: organism-based, Mesocricetus auratus; settings: in vivo, topical_or_ocular, 168 h
[8] = tested on: Syrian golden hamster; assay: Toxicity in Syrian hamster infected with Leishmania tropica MHOM/MA/1988/LEM1314 promastigotes assessed as mean serum ALP levels at 200 mg/kg administered through oral gavage for 3 weeks starting at week 7 post infection measured 1 week post last dose (reference value: 14.4 +/- 0.9 U/L); type: organism-based, Mesocricetus auratus; settings: in vivo, 168 h
[9] = tested on: Syrian golden hamster; assay: Toxicity in Syrian hamster infected with Leishmania tropica MHOM/MA/1988/LEM1314 promastigotes assessed as mean serum ALP levels at 1 % administered tropically on footpad for 3 weeks starting at week 7 post infection measured 1 week post last dose (reference value: 14.4 +/- 0.9 U/L); type: organism-based, Mesocricetus auratus; settings: in vivo, topical_or_ocular, 168 h
Method in brief: (§3)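 Infected hamsters were treated daily for 21 days from week 7 post-infection (ointment 1–5%, 200 mg/kg gavage, or intralesional meglumine antimoniate 2 mg SbV/kg). Clinical signs and body weight were monitored during treatment and a 7-day follow-up. After sacrifice, liver and spleen were weighed and serum ALP, ALT, creatinine, urea and AST were measured with kits, compared with untreated infected animals.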

[10] = tested on: Syrian golden hamster; assay: Toxicity in Syrian hamster infected with Leishmania tropica MHOM/MA/1988/LEM1314 promastigotes assessed as urea levels at 1 % administered tropically on footpad for 3 weeks starting at week 7 post infection measured 1 week post last dose (reference value: 32.5 +/- 0.8 mg/dl); type: organism-based, Mesocricetus auratus; settings: in vivo, topical_or_ocular, 168 h
[11] = tested on: Syrian golden hamster; assay: Toxicity in Syrian hamster assessed as liver weight at 5 % administered tropically on footpad for 28 days (reference value: 4.1 +/- 0.7 g); type: organism-based, Mesocricetus auratus; settings: in vivo, topical_or_ocular, 672 h
[12] = tested on: Syrian golden hamster; assay: Toxicity in Syrian hamster infected with Leishmania tropica MHOM/MA/1988/LEM1314 promastigotes assessed as liver weight at 200 mg/kg administered through oral gavage for 3 weeks starting at week 7 post infection measured 1 week post last dose (reference value: 3.3 +/- 0.2 g); type: organism-based, Mesocricetus auratus; settings: in vivo; method in brief: as §3
[13] = tested on: Syrian golden hamster; assay: Toxicity in Syrian hamster infected with Leishmania tropica MHOM/MA/1988/LEM1314 promastigotes assessed as liver weight at 1 % administered tropically on footpad for 3 weeks starting at week 7 post infection measured 1 week post last dose (reference value: 3.3 +/- 0.2 g); type: organism-based, Mesocricetus auratus; settings: in vivo, topical_or_ocular, 168 h; method in brief: as §3
[14] = tested on: Syrian golden hamster; assay: Toxicity in Syrian hamster infected with Leishmania tropica MHOM/MA/1988/LEM1314 promastigotes assessed as liver weight at 2.5 % administered tropically on footpad for 3 weeks starting at week 7 post infection measured 1 week post last dose (reference value: 3.3 +/- 0.2 g); type: organism-based, Mesocricetus auratus; settings: in vivo, topical_or_ocular, 168 h; method in brief: as §3
[15] = tested on: Syrian golden hamster; assay: Toxicity in Syrian hamster infected with Leishmania tropica MHOM/MA/1988/LEM1314 promastigotes assessed as liver weight at 5 % administered tropically on footpad for 3 weeks starting at week 7 post infection measured 1 week post last dose (reference value: 3.3 +/- 0.2 g); type: organism-based, Mesocricetus auratus; settings: in vivo, topical_or_ocular, 168 h; method in brief: as §3
[16] = tested on: Syrian golden hamster; assay: Toxicity in Syrian hamster infected with Leishmania tropica MHOM/MA/1988/LEM1314 promastigotes assessed as footpad edema at 200 mg/kg administered through oral gavage for 3 weeks starting at week 7 post infection measured during compound dosing or measured 1 week post last dose; type: organism-based, Mesocricetus auratus; settings: in vivo, 168 h; method in brief: as §3
[17] = tested on: Syrian golden hamster; assay: Toxicity in Syrian hamster infected with Leishmania tropica MHOM/MA/1988/LEM1314 promastigotes assessed as redness at 200 mg/kg administered through oral gavage for 3 weeks starting at week 7 post infection measured during compound dosing or measured 1 week post last dose; type: organism-based, Mesocricetus auratus; settings: in vivo, 168 h
Method in brief: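 Infected hamsters (footpad, 3 × 10^7 promastigotes) were gavaged daily for 21 days from week 7 post-infection at 200 mg/kg in olive oil, n=10.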

[18] = tested on: Syrian golden hamster; assay: Toxicity in Syrian hamster infected with Leishmania tropica MHOM/MA/1988/LEM1314 promastigotes assessed as change in body weight at 200 mg/kg administered through oral gavage for 3 weeks starting at week 7 post infection measured during compound dosing or measured 1 week post last dose; type: organism-based, Mesocricetus auratus; settings: in vivo, 168 h; method in brief: as §3
[19] = tested on: Leishmania tropica; assay: (§4) Antileishmanial activity against Leishmania tropica MHOM/MA/1988/LEM1314 promastigotes infected in Syrian hamster assessed as reduction in parasite load in liver at 2 mg/kg administered intralesionally once daily on footpad for 3 weeks starting at week 7 post infection measured 1 week post last dose by qPCR analysis relative to control; type: functional, organism-based
Method in brief: (§5)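 Hamsters were infected in the footpad and treated daily for 21 days from week 7 post-infection, n = 10/group, and sacrificed 1 week after the last dose. Footpad skin, liver and spleen DNA was assayed by L. tropica-specific TaqMan qPCR (chromosome 29 target), in triplicate with 50 ng DNA per 25 μL reaction. Load was interpolated from Ct on a calibration curve of promastigote DNA, relative to base-ointment controls.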

[20] = tested on: Leishmania tropica; assay: as §4, with “spleen” for “liver”, “[…]” for “2 mg/kg”, “administered” for “administered intralesionally”, “through oral gavage” for “on footpad”; type: functional; method in brief: as §5

## CC(C)=CCC[C@](C)(O)[C@@H]1CC=C(C)CC1 [LEVOMENOL]
[1]
  Activity: 49%
[2]
  Activity: 56.4%
[3]
  Activity: Non-Toxic
[4]
  Activity: Non-Toxic
[5]
  Activity: 81.9 U/L
[6]
  Activity: 0.21 mg/dL
[7]
  Activity: 0.18 mg/dL
[8]
  Activity: 12.9 U/L
[9]
  Activity: 13 U/L
[10]
  Activity: 33.7 mg/dL
[11]
  Activity: 3.4 g
[12]
  Activity: 3 g
[13]
  Activity: 3.2 g
[14]
  Activity: 3.3 g
[15]
  Activity: 3.2 g
[16]
  Activity: Non-Toxic
[17]
  Activity: Non-Toxic
[18]
  Activity: Non-Toxic
[19]
  Activity: Active
[20]
  Activity: Active
